Converted amounts (≈) assume the structure as drawn.
Experiments:
DNA gyrase subunit B = DNA gyrase subunit B (Staphylococcus aureus, UniProt P0A0K8); assay: Inhibition of ATPase activity of recombinant Staphylococcus aureus DNA gyrase B hybrid tetramer enzyme reconstituted from Escherichia coli GyrA by ammonium molybdate/malachite green phosphate assay
Summary of the method: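 GyrB ATPase activity of a hybrid tetramer reconstituted in vitro from recombinant S. aureus protein. Released phosphate detected with ammonium molybdate/malachite green. Test compound assayed across a range of concentrations.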

Streptococcus pneumoniae [1] = assay: Antibacterial activity against Streptococcus pneumoniae ARC548; type: functional
Staphylococcus aureus [2] = assay: Antibacterial activity against Staphylococcus aureus ARC516; type: functional
Staphylococcus aureus [3] = assay: Antibacterial activity against methicillin-resistant, quinolone-resistant Staphylococcus aureus ARC517; type: functional
Moraxella catarrhalis = assay: Antibacterial activity against Moraxella catarrhalis ARC445; type: functional
Enterococcus faecium = assay: Antibacterial activity against Enterococcus faecium ARC073; type: functional
Haemophilus influenzae = assay: Antibacterial activity against Haemophilus influenzae ARC446; type: functional
Escherichia coli [4] = assay: Antibacterial activity against Escherichia coli ARC523; type: functional
Escherichia coli [5] = assay: Antibacterial activity against TolC-deficient Escherichia coli ARC524; type: functional
Streptococcus pneumoniae [6] = assay: Antibacterial activity against Streptococcus pneumoniae ARC548 infected in po dosed CD1 mouse lung infection pneumonia model assessed as reduction in viable bacterial counts administered 18 hrs after post infection measured after 24 hrs; type: functional
Summary of the method: (§1)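 Mice infected in the lung with S. pneumoniae received oral doses of drug or vehicle starting 18 h post-infection, at 40, 60 or 80 mg/kg, with a pre-treatment control group. Lungs were taken 24 h after treatment began, and homogenates were serially diluted and plated for viable counts. Results are reported as group mean log CFU/lung ± standard error.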

Streptococcus pneumoniae [7] = assay: Antibacterial activity against Streptococcus pneumoniae ARC548 infected in po dosed CD1 mouse lung infection pneumonia model assessed as dose required to maximum effect on reduction of viable bacterial counts administered 18 hrs after post infection measured after 24 hrs; type: functional; summary of the method: as §1
[8] = Streptococcus pneumoniae, ARC548, read-out: MIC
[9] = Staphylococcus aureus, ARC516, read-out: MIC
[10] = Staphylococcus aureus, ARC517, read-out: MIC
[11] = Moraxella catarrhalis, ARC445, read-out: MIC
[12] = Enterococcus faecium, ARC073, read-out: MIC
[13] = Haemophilus influenzae, ARC446, read-out: MIC
[14] = Escherichia coli, ARC524, read-out: MIC

Sequence of DNA gyrase subunit B (P0A0K8 whole entry): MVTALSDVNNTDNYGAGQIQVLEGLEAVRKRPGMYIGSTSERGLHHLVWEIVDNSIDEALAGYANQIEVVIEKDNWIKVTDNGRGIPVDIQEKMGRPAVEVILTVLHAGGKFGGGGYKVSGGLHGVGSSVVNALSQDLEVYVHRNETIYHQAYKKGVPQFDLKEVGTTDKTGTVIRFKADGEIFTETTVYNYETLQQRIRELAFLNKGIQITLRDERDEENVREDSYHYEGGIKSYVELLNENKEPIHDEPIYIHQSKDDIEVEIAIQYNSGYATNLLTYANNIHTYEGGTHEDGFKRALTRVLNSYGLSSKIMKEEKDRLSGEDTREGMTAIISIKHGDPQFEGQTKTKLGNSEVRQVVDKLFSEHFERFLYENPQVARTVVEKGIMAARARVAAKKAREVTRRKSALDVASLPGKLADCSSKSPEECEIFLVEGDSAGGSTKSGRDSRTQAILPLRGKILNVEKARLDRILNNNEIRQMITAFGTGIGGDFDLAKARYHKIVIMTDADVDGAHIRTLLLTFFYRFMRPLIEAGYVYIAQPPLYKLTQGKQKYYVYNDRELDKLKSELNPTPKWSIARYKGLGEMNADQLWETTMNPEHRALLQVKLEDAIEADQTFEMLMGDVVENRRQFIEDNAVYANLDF

| SMILES | IC50 (DNA gyrase subunit B) | MIC (Streptococcus pneumoniae [1]; [8]) | MIC (Staphylococcus aureus [2]; [9]) | MIC (Staphylococcus aureus [3]; [10]) | MIC (Moraxella catarrhalis; [11]) | MIC (Enterococcus faecium; [12]) | MIC (Haemophilus influenzae; [13]) | MIC (Escherichia coli [4]) | MIC (Escherichia coli [5]; [14]) | MIC (Streptococcus pneumoniae [1]) | MIC (Staphylococcus aureus [2]) | MIC (Staphylococcus aureus [3]) | MIC (Moraxella catarrhalis) | MIC (Enterococcus faecium) | MIC (Haemophilus influenzae) | MIC (Escherichia coli [5]) | Activity (Streptococcus pneumoniae [6]) | ED50 (Streptococcus pneumoniae [6]) | Activity (Streptococcus pneumoniae [7]) |
| --- | --- | --- | --- | --- | --- | --- | --- | --- | --- | --- | --- | --- | --- | --- | --- | --- | --- | --- | --- |
| Cc1[nH]c(C(=O)NC2CCN(c3cc(C(N)=O)cc(Cl)n3)CC2)c(Cl)c1Cl | 30 nM | 1 µg/mL (≈ 2.32 µM) | 4 µg/mL (≈ 9.29 µM) | 4 µg/mL (≈ 9.29 µM) | 2 µg/mL (≈ 4.64 µM) | 4 µg/mL (≈ 9.29 µM) | > 64 µg/mL | > 64 µg/mL | 2 µg/mL (≈ 4.64 µM) | – | – | – | – | – | – | – | – | – | – |
| Cc1[nH]c(C(=O)NC2CCN(c3cc(C(N)=O)cc(Cl)n3)CC2)cc1C#N | 150 nM | 4 µg/mL (≈ 10.3 µM) | – | > 64 µg/mL | – | – | > 64 µg/mL | – | – | – | – | – | – | – | – | – | – | – | – |
| Cc1[nH]c(C(=O)N[C@H]2CCN(c3ncc(C(=O)O)s3)C[C@H]2F)c(Cl)c1Cl (racemic) | < 10 nM | – | – | – | – | – | – | > 64 µg/mL | – | 0.13 µg/mL (≈ 0.309 µM) | 2 µg/mL (≈ 4.75 µM) | 4 µg/mL (≈ 9.49 µM) | <0.06 µg/mL | 0.5 µg/mL (≈ 1.19 µM) | 0.5 µg/mL (≈ 1.19 µM) | 0.13 µg/mL (≈ 0.309 µM) | – | – | – |
| Cc1[nH]c(C(=O)NC2CCN(C3CN[C@H](C(=O)O)C3)CC2)c(Cl)c1Cl (stereo not given in full) | 129000 nM | > 64 µg/mL | > 64 µg/mL | > 64 µg/mL | > 64 µg/mL | > 64 µg/mL | > 64 µg/mL | > 64 µg/mL | > 64 µg/mL | – | – | – | – | – | – | – | – | – | – |
| Cc1[nH]c(C(=O)NC2CCN(c3nc(C(=O)O)cs3)CC2)c(Cl)c1Cl | 20 nM | 0.5 µg/mL (≈ 1.24 µM) | 8 µg/mL (≈ 19.8 µM) | 8 µg/mL (≈ 19.8 µM) | 0.5 µg/mL (≈ 1.24 µM) | 4 µg/mL (≈ 9.92 µM) | 2 µg/mL (≈ 4.96 µM) | > 64 µg/mL | 0.25 µg/mL (≈ 0.62 µM) | – | – | – | – | – | – | – | – | – | – |
| Cc1[nH]c(C(=O)N[C@@H]2CCN(c3ncc(C(=O)O)s3)C[C@@H]2F)c(Cl)c1Cl | – | 0.06 µg/mL (≈ 0.142 µM) | 2 µg/mL (≈ 4.75 µM) | 2 µg/mL (≈ 4.75 µM) | 0.06 µg/mL (≈ 0.142 µM) | 0.25 µg/mL (≈ 0.593 µM) | 0.25 µg/mL (≈ 0.593 µM) | > 64 µg/mL | 0.06 µg/mL (≈ 0.142 µM) | – | – | – | – | – | – | – | Dose-dependent effect | 54 mg/kg | 80 mg/kg |
| Cc1[nH]c(C(=O)NC2CCN(c3nnco3)CC2)c(Cl)c1Cl | 230 nM | 4 µg/mL (≈ 11.6 µM) | 32 µg/mL (≈ 93 µM) | 32 µg/mL (≈ 93 µM) | 4 µg/mL (≈ 11.6 µM) | 32 µg/mL (≈ 93 µM) | 64 µg/mL (≈ 186 µM) | > 64 µg/mL | 4 µg/mL (≈ 11.6 µM) | – | – | – | – | – | – | – | – | – | – |
| Cc1[nH]c(C(=O)N[C@@H]2CCN(c3ncc(C(=O)O)s3)C[C@H]2F)c(Cl)c1Cl (racemic) | 110 nM | 8 µg/mL (≈ 19 µM) | > 64 µg/mL | > 64 µg/mL | 16 µg/mL (≈ 38 µM) | 32 µg/mL (≈ 76 µM) | 64 µg/mL (≈ 152 µM) | > 64 µg/mL | 4 µg/mL (≈ 9.49 µM) | – | – | – | – | – | – | – | – | – | – |
| Cc1[nH]c(C(=O)NC2CCN(c3cc(C(=O)O)cc(Cl)n3)CC2)c(Cl)c1Cl | 10 nM | 0.5 µg/mL (≈ 1.16 µM) | 2 µg/mL (≈ 4.63 µM) | 2 µg/mL (≈ 4.63 µM) | 0.13 µg/mL (≈ 0.301 µM) | 1 µg/mL (≈ 2.32 µM) | 4 µg/mL (≈ 9.27 µM) | > 64 µg/mL | 0.25 µg/mL (≈ 0.579 µM) | – | – | – | – | – | – | – | – | – | – |
| Cc1[nH]c(C(=O)NC2CCN(c3cc(C(N)=O)cc(Cl)n3)CC2)cc1Cl | 110 nM | 4 µg/mL (≈ 10.1 µM) | > 32 µg/mL | 32 µg/mL (≈ 80.8 µM) | – | > 32 µg/mL | > 64 µg/mL | > 64 µg/mL | 8 µg/mL (≈ 20.2 µM) | – | – | – | – | – | – | – | – | – | – |
| Cc1[nH]c(C(=O)NC2CCN(c3cc(C(N)=O)cc(Cl)n3)CC2)cc1Br | 100 nM | 4 µg/mL (≈ 9.08 µM) | 32 µg/mL (≈ 72.6 µM) | 32 µg/mL (≈ 72.6 µM) | 8 µg/mL (≈ 18.2 µM) | > 64 µg/mL | 64 µg/mL (≈ 145 µM) | > 64 µg/mL | 4 µg/mL (≈ 9.08 µM) | – | – | – | – | – | – | – | – | – | – |
| Cc1[nH]c(C(=O)NC2CCN(c3ncc(C(=O)O)s3)CC2)c(Cl)c1Cl | 20 nM | 0.5 µg/mL (≈ 1.24 µM) | 8 µg/mL (≈ 19.8 µM) | 8 µg/mL (≈ 19.8 µM) | 0.5 µg/mL (≈ 1.24 µM) | 2 µg/mL (≈ 4.96 µM) | 2 µg/mL (≈ 4.96 µM) | > 64 µg/mL | 0.25 µg/mL (≈ 0.62 µM) | – | – | – | – | – | – | – | – | – | – |
| CONC(=O)c1cnc(N2CCC(NC(=O)c3[nH]c(C)c(Cl)c3Cl)CC2)s1 | 50 nM | 1 µg/mL (≈ 2.31 µM) | 8 µg/mL (≈ 18.5 µM) | 8 µg/mL (≈ 18.5 µM) | 1 µg/mL (≈ 2.31 µM) | 8 µg/mL (≈ 18.5 µM) | 16 µg/mL (≈ 37 µM) | > 64 µg/mL | 0.25 µg/mL (≈ 0.578 µM) | – | – | – | – | – | – | – | – | – | – |
| Cc1[nH]c(C(=O)N[C@H]2CCN(c3ncc(C(=O)O)s3)C[C@H]2F)c(Cl)c1Cl | 35 nM | – | – | – | – | – | – | – | – | 2 µg/mL (≈ 4.75 µM) | 16 µg/mL (≈ 38 µM) | 32 µg/mL (≈ 76 µM) | 1 µg/mL (≈ 2.37 µM) | 4 µg/mL (≈ 9.49 µM) | 4 µg/mL (≈ 9.49 µM) | 0.5 µg/mL (≈ 1.19 µM) | – | – | – |
| Cc1ccc(C(=O)NC2CCN(c3cc(C(N)=O)cc(Cl)n3)CC2)[nH]1 | 6900 nM | > 64 µg/mL | > 64 µg/mL | > 64 µg/mL | > 64 µg/mL | > 64 µg/mL | > 64 µg/mL | > 64 µg/mL | > 64 µg/mL | – | – | – | – | – | – | – | – | – | – |

— ChEMBL document CHEMBL1921740, “Pyrrolamide DNA gyrase inhibitors: optimization of antibacterial activity and efficacy” (Bioorg Med Chem Lett, 2011)
